BindingDB's records for PubMed 32809817 (Griffith University, 2020)

Target: T1, Galectin-8 (Homo sapiens, UniProt O00214)
T1 sequence (O00214 whole entry): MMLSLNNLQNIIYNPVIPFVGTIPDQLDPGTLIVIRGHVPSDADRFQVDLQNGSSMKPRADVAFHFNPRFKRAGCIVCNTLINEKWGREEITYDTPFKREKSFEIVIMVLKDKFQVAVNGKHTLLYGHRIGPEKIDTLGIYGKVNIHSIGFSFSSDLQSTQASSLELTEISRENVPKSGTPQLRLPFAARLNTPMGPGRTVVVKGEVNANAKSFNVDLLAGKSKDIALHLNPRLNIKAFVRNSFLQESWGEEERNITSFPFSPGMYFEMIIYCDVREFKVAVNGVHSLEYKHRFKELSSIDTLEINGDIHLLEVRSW
Assay: Binding affinity to N-terminal domain of human galectin-8 (8-154 residues) by ITC assay
Outline: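 Untagged galectin-8N (residues 8-154) was expressed in bacteria (IPTG induction 4 h, room temperature) and purified on lactosyl-Sepharose at 4 °C. Protein and ligand were in 20 mM Tris pH 7.5, 100 mM NaCl, 4 mM BME, 5% DMSO and degassed. Ligand (0.5 or 1 mM) was titrated into 100 µM protein over 20-25 × 2.5 µl injections, 150 s apart, at 298 K. Blank-corrected data were fitted to an independent-site model for Kd.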

Kd: 37.9 µM
Compound: OC[C@H]1O[C@@H](O[C@H]2[C@H](O)[C@@H](O)[C@H](O)O[C@@H]2CO)[C@H](O)[C@@H](O)[C@H]1O [Lactose, anhydrous]
